KCNK3 block: human KCNK3 channel inhibitors, primary screen, CHO cells, FluxOR thallium flux, B-score; FluxOR fluorescence; stronger effect = lower value; hit rate 0.84% among 340,000; AID 602410, 2012; B-score at 10 µM; Potassium channel subfamily K member 3 (Homo sapiens), O14649;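 active means B-score under library mean minus 4 SD, starting fluorescence ratio at most library mean plus 5 SD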;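 further: more negative B-score means stronger inhibition of thallium flux through KCNK3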
hERG protect: hERG rescue from dofetilide block, primary screen, cell-based, CHO-hERG, FluxOR thallium flux, dofetilide IC70. hit rate 0.51% among 310,000. activation (rescue from dofetilide block), less the hit threshold, % at 10 µM. Voltage-gated inwardly rectifying potassium channel KCNH2 (Homo sapiens), Q12809. dofetilide IC70 present. AID 1511, 2009;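 active means activation above the mean of controls blocked by dofetilide plus 5 SD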;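 further: thallium influx through hERG after potassium depolarization seen as dye fluorescence rise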
KCNQ1 inh: inhibitors of human KCNQ1 channel, primary screen, cell-based, thallium flux, high-throughput. CHO-K1 KCNQ1, FluxOR thallium flux fluorescence; stronger effect = higher value. hit rate 1.3% among 310,000. B-score at 10 µM. Potassium voltage-gated channel subfamily KQT member 1 (Homo sapiens), P51787;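 active means compounds whose thallium flux B-score, printed positive for inhibition, exceeds three library SD while starting fluorescence stays within three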;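 further: channel opened by potassium depolarization with thallium stimulus after 20 min compound exposure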
KCC2 mod: KCC2 cotransporter modulators, thallium flux, primary screen, cell-based, HEK293 KCC2, FluoZin-2 fluorescence, MLSMR; KCC2 cells, thallium flux FluoZin-2 fluorescence; B-score of Tl+ flux slope (higher = more flux/activation; lower = inhibition) at 10 µM; hit rate 2.2% among 190,000; AID 1456, 2008;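 active means thallium flux slope and its plate-corrected score both differing from the plate sample mean at a set confidence after two filtering rounds, in either direction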;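 further: slope of fluorescence scaled to starting intensity during 10 to 20 s after thallium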
KCNK9 block: KCNK9 potassium channel inhibitors, primary screen, HEK293 cells, thallium flux. Potassium channel subfamily K member 9 (Homo sapiens), Q9NPC2. FluxOR thallium flux fluorescence; stronger effect = lower value. B-score at 10 µM. hit rate 1.2% among 310,000;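 active means ratio B-score over 3 SD below the library mean, with starting fluorescence within 5 SD of its mean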;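 further: negative B-score means less thallium flux so channel inhibition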
KCNQ1 pot: potentiators or activators of KCNQ1 channel, primary screen, cell-based, thallium flux, high-throughput. CHO-K1 KCNQ1, thallium flux FluxOR fluorescence; stronger effect = higher value. hit rate 0.35% among 310,000. B-score at 10 µM. AID 2648, 2010;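 active means fluorescence ratio B-score, a plate-corrected score, at least three library SD, with initial intensity B-score within 5 SD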
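Test system: CHO-K1 cells stably expressing KCNQ1 / Medium: assay buffer / Also added: depolarizing K+/Tl+ stimulus, K2SO4 and Tl2SO4 each 12.5 mM in 5x stock / Incubation: 90 min dye loading and 20 min compound exposure, both at room temperature / Signal: thallium influx via FluxOR fluorescence, kinetic imaging / Evaluation: B score of baseline-normalized fluorescence ratio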
KCNK9 block conf: KCNK9 potassium channel inhibitors, confirmation, HEK293 cells, thallium flux, duplicate | shares compounds with KCNK9 block | FluxOR thallium flux fluorescence | inhibition, % at 10 µM | hit rate 43% among 4,900 | AID 492992, 2010;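 active means thallium signal inhibited by more than 5 SD of the compound-free buffer control wells, on both duplicate plates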
Kir21 sel: mouse Kir2.1 channel inhibition, confirmation, selectivity assay for KCNK9 modulator project, cell-based, HEK293, thallium flux; shares compounds with KCNK9 block; Kir2.1 cells, FluxOR thallium flux fluorescence; inhibition, % at 10 µM; hit rate 4% among 4,900; AID 492993, 2010;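 active means thallium signal drop more than 5 SD beyond the mean of the no-compound control wells, seen in both duplicate plates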;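 further: signal is fluorescence rise after thallium addition divided by baseline fluorescence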
Target sequence (P35561 whole entry, looked up): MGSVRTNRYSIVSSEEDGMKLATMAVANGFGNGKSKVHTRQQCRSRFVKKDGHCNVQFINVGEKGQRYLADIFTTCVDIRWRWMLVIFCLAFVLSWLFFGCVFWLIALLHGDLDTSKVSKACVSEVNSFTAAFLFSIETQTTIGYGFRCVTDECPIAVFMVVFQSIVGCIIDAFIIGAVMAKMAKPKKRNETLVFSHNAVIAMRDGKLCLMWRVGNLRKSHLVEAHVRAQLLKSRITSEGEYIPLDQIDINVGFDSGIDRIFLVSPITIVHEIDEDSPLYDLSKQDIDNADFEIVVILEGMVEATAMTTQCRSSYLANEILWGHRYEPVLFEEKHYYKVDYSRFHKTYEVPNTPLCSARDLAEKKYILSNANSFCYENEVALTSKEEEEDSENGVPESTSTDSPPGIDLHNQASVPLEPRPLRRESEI
KCNK9 uninduced: thallium flux in non-induced HEK293 cells, confirmation, counter-screen for KCNK9 inhibitor project, cell-based, second counter screen, non-induced KCNK9-HEK293; shares compounds with KCNK9 block; FluxOR thallium flux; hit rate 40% among 4,900; inhibition, % at 10 µM; AID 492997, 2010;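 active means thallium signal drop beyond 5 SD of the untreated control mean, on both duplicate plates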
Of the large screens only hits and unclear results are named; the others gave an inactive call (follow-up assays come after a bar, where shown). Hits are enriched below; roughly 4.1% of the tested compounds scored in any of these assays.

CN(Cc1ccccc1)C(NC(=O)c1ccccc1)C(Cl)(Cl)Cl (stereo not drawn)	none | KCNK9 block conf inactive | Kir21 sel inactive | KCNK9 uninduced 41%
COc1ccc(CCNC(=O)CSc2nc(-c3ccco3)cc(C(F)(F)F)n2)cc1	none
CN(C)C(CNC(=O)C1CCN(S(=O)(=O)c2cc(Cl)ccc2Cl)CC1)Cc1ccccc1 (stereo not drawn)	none (no result: hERG protect, KCNQ1 inh, KCC2 mod, KCNK9 block, KCNQ1 pot)
CC(C)CN(C(=O)COC(=O)c1cccn1C)c1c(N)n(Cc2ccccc2)c(=O)[nH]c1=O	none (no result: KCC2 mod)
C=CCc1cccc(/C=N/NC(=O)c2ccccc2Br)c1O	none
CCn1c(SCC(=O)c2ccccc2)nc2c(c1=O)SC(C)C2 (stereo not drawn)	none
CCOc1ccccc1OCCN1CCC(Cc2ccccc2)CC1	none | KCNK9 block conf inactive | Kir21 sel inactive | KCNK9 uninduced inactive
CC1CN(C(C)C(=O)NC(c2ccccc2)c2ccccc2)CC(C)O1 (stereo not drawn)	none (no result: KCC2 mod)
Cc1ccc(-n2c(SCC(=O)N3CCCC3)nc3c(c2=O)SCC3)cc1	none (no result: KCNK3 block)
Cc1cc(C2N=C(N)Nc3nc4ccccc4n32)c(C)n1-c1ccccc1Cl (stereo not drawn)	KCNK9 block -8.7 | KCNK9 block conf 52% | Kir21 sel inactive | KCNK9 uninduced 39%
Cc1cccc(C(=O)Nc2ccc(O)c3c(=O)cc(-c4ccccc4Cl)oc23)c1	none
NC(=O)C1CCN(Cc2cccc(OCc3ccccc3)c2)CC1	none (no result: KCC2 mod)
Cc1ccc(OCCC(=O)Nc2cc(S(=O)(=O)N3CCOCC3)ccc2N2CCCC2)cc1	none (no result: hERG protect, KCNQ1 inh, KCC2 mod, KCNK9 block, KCNQ1 pot)
CCCCCCCCCCCCN1[C@@H](CC(=O)O)c2cc(F)ccc2S1(=O)=O	none (no result: KCC2 mod) | KCNK9 block conf inactive | Kir21 sel inactive | KCNK9 uninduced inactive
CCCN(C(=O)CSc1ncccn1)C1CCS(=O)(=O)C1 (stereo not drawn)	none (no result: hERG protect, KCNQ1 inh, KCC2 mod, KCNK9 block, KCNQ1 pot)
Cc1ccc(C(=O)Nc2ccccc2-c2ccccc2)cc1S(=O)(=O)Nc1cccc(C)c1C	KCNK3 block -11.2, KCNQ1 inh 6, KCNK9 block -9.39 (no result: KCC2 mod) | KCNK9 block conf 40.5% | Kir21 sel inactive | KCNK9 uninduced 41.5%
CC(=O)N1N=C(c2ccncc2)CC1c1ccccc1O (stereo not drawn)	none
CC1CCN(Cc2c(C(=O)N/N=C/c3ccc(OC(C)C)cc3)nnn2-c2nonc2N)CC1	none (no result: KCC2 mod) | KCNK9 block conf inactive | Kir21 sel inactive | KCNK9 uninduced inactive
Cn1c(-c2ccc(C=O)s2)nc2c3ccccc3c3ccccc3c21	KCNQ1 inh 7, KCNK9 block -10 (no result: KCC2 mod) | KCNK9 block conf 33% | Kir21 sel inactive | KCNK9 uninduced 72%
CN(C)C(CNS(=O)(=O)c1cc([N+](=O)[O-])ccc1Cl)c1ccco1 (stereo not drawn)	none (no result: hERG protect, KCNQ1 inh, KCC2 mod, KCNK9 block, KCNQ1 pot)
COc1ccc(C(=O)Cn2cc[n+](C)c2)cc1	none (no result: KCC2 mod)
N#Cc1ccsc1NC(=O)CN(Cc1ccccc1)Cc1ccccc1	KCNQ1 inh 6, KCNK9 block -17 | KCNK9 block conf 68% | Kir21 sel inactive | KCNK9 uninduced 59%
COc1cc2c(cc1OC)C(c1ccc(-c3ccc(Cl)cc3Cl)o1)=NCC2	none (no result: KCC2 mod)
O=C(NCC[C@@H]1C[C@@H]2C=C[C@H]1C2)c1cc(COc2ccc(F)cc2F)on1	KCNK9 block -20.7 (no result: KCC2 mod) | KCNK9 block conf 40.0% | Kir21 sel inactive | KCNK9 uninduced 37.5%

Bioassay records: PubChem, several laboratories
